In ChEMBL document CHEMBL1255444, “In vitro antibacterial activities of JNJ-Q2, a new broad-spectrum fluoroquinolone” (Antimicrob Agents Chemother, 2010):
Converted amounts (≈) assume the structure as drawn.

Legend:
Assay type in all cases: functional
[1] = tested on: Staphylococcus aureus; experiment: Antibacterial activity against methicillin-resistant Staphylococcus aureus isolate OC17042 harboring gyrA S84L/G106D, parC S80F and parE D732N mutant gene by broth microdilution method
Summary of the method: (§1)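 CLSI M07-A7 broth microdilution MIC. Medium was cation-adjusted Mueller-Hinton broth. For S. pneumoniae it was Mueller-Hinton supplemented with 5% lysed horse blood. CLSI quality-control strains were included as appropriate.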

[2] = tested on: Streptococcus pneumoniae; experiment: Antibacterial activity against Streptococcus pneumoniae OC7453 harboring gyrA S81F mutant gene by agar dilution method
Summary of the method: (§2)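 MICs for the resistance-selection studies were determined by CLSI agar dilution on Mueller-Hinton medium. For S. pneumoniae the medium was supplemented with 5% lysed horse blood. For MRSA fluctuation-assay strains an arithmetic agar dilution scheme was used for a more precise MIC.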

[3] = tested on: Streptococcus pneumoniae; experiment: Antibacterial activity against Streptococcus pneumoniae isolate OC7376 by broth microdilution method; summary of the method: as §1
[4] = tested on: Staphylococcus aureus; experiment: Antibacterial activity against methicillin-resistant Staphylococcus aureus isolate OC12501 by broth microdilution method; summary of the method: as §1
[5] = tested on: Enterococcus faecium; experiment: Antibacterial activity against Enterococcus faecium by broth microdilution method
Summary of the method: (§3)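 MICs by CLSI M07-A7 broth microdilution in cation-adjusted Mueller-Hinton medium. For S. pneumoniae the medium was supplemented with 5% lysed horse blood. CLSI quality control strains were run alongside as appropriate.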

[6] = tested on: Streptococcus pneumoniae; experiment: Antibacterial activity against Streptococcus pneumoniae isolate OC6585 by broth microdilution method; summary of the method: as §1
[7] = Antibacterial activity against Streptococcus sp. group C by broth microdilution method
Summary of the method: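 MICs by broth microdilution following CLSI M07-A7 in cation-adjusted Mueller-Hinton medium, using isolates from the J&JPRD culture collection. CLSI quality control strains were included as appropriate.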

[8] = tested on: Streptococcus pyogenes; experiment: Antibacterial activity against Streptococcus pyogenes by broth microdilution method; summary of the method: as §3
[9] = tested on: Streptococcus pneumoniae; experiment: Antibacterial activity against Streptococcus pneumoniae isolate OC6790 by broth microdilution method; summary of the method: as §1
[10] = tested on: Klebsiella aerogenes; experiment: Antibacterial activity against Enterobacter aerogenes by broth microdilution method; summary of the method: as §3
[11] = tested on: Streptococcus pneumoniae; experiment: Antibacterial activity against Streptococcus pneumoniae isolate OC6608 by broth microdilution method; summary of the method: as §1
[12] = tested on: Citrobacter freundii; experiment: Antibacterial activity against Citrobacter freundii by broth microdilution method; summary of the method: as §3
[13] = tested on: Streptococcus pneumoniae; experiment: Antibacterial activity against Streptococcus pneumoniae ATCC 49619 by broth microdilution method; summary of the method: as §3
[14] = tested on: Streptococcus agalactiae; experiment: Antibacterial activity against Streptococcus agalactiae by broth microdilution method; summary of the method: as §3
[15] = tested on: Staphylococcus epidermidis; experiment: Antibacterial activity against methicillin-susceptible Staphylococcus epidermidis by broth microdilution method
[16] = tested on: Staphylococcus aureus; experiment: Antibacterial activity against Staphylococcus aureus […] by broth microdilution method; summary of the method: as §1
[17] = tested on: Providencia stuartii; experiment: Antibacterial activity against Providencia stuartii by broth microdilution method; summary of the method: as §3
[18] = tested on: Streptococcus pneumoniae; experiment: Antibacterial activity against Streptococcus pneumoniae isolate OC7368 by broth microdilution method; summary of the method: as §1
[19] = tested on: Staphylococcus aureus; experiment: Antibacterial activity against methicillin-resistant Staphylococcus aureus isolate OC11696 by broth microdilution method; summary of the method: as §1
[20] = tested on: Staphylococcus aureus; experiment: Antibacterial activity against methicillin-resistant Staphylococcus aureus isolate OC4222 harboring gyrA S84L and parC S80F mutant gene by broth microdilution method; summary of the method: as §1
[21] = tested on: Escherichia coli; experiment: Antibacterial activity against ciprofloxacin-resistant Escherichia coli by broth microdilution method; summary of the method: as §1
[22] = tested on: Staphylococcus aureus; experiment: Antibacterial activity against methicillin-resistant Staphylococcus aureus isolate OC11521 harboring gyrA S84L/S85P, parC E84G mutant gene by broth microdilution method; summary of the method: as §1
[23] = tested on: Streptococcus pneumoniae; experiment: Antibacterial activity against Streptococcus pneumoniae OC6755 harboring gyrA S81F and parC S79Y mutant gene by agar dilution method; summary of the method: as §2
[24] = tested on: Enterococcus faecalis; experiment: Antibacterial activity against Enterococcus faecalis ATCC 29212 by broth microdilution method; summary of the method: as §3
[25] = tested on: Streptococcus pneumoniae; experiment: Antibacterial activity against Streptococcus pneumoniae isolate OC6610 by broth microdilution method; summary of the method: as §1
[26] = tested on: Streptococcus pneumoniae; experiment: Antibacterial activity against Streptococcus pneumoniae isolate OC7189 by broth microdilution method; summary of the method: as §1
[27] = tested on: Streptococcus pneumoniae; experiment: Antibacterial activity against Streptococcus pneumoniae isolate OC5462 by broth microdilution method; summary of the method: as §1
[28] = tested on: Streptococcus pneumoniae; experiment: Antibacterial activity against Streptococcus pneumoniae R6 by agar dilution method; summary of the method: as §2
[29] = tested on: Haemophilus influenzae; experiment: Antibacterial activity against Haemophilus influenzae by broth microdilution method; summary of the method: as §3
[30] = tested on: Staphylococcus aureus; experiment: Antibacterial activity against methicillin-, ciprofloxacin-resistant Staphylococcus aureus by broth microdilution method; summary of the method: as §1
[31] = tested on: Staphylococcus epidermidis; experiment: Antibacterial activity against methicillin-resistant Staphylococcus epidermidis by broth microdilution method
[32] = tested on: Staphylococcus epidermidis; experiment: Antibacterial activity against methicillin-, ciprofloxacin-resistant Staphylococcus epidermidis by broth microdilution method
[33] = tested on: Streptococcus pneumoniae; experiment: Antibacterial activity against Streptococcus pneumoniae OC7452 harboring parC S79Y mutant gene by agar dilution method; summary of the method: as §2
[34] = tested on: Staphylococcus aureus; experiment: Antibacterial activity against methicillin-resistant Staphylococcus aureus by broth microdilution method; summary of the method: as §1
[35] = tested on: Serratia marcescens; experiment: Antibacterial activity against Serratia marcescens by broth microdilution method; summary of the method: as §3
[36] = tested on: Pseudomonas aeruginosa; experiment: Antibacterial activity against Pseudomonas aeruginosa ATCC 27853 by broth microdilution method; summary of the method: as §3
[37] = tested on: Moraxella catarrhalis; experiment: Antibacterial activity against Moraxella catarrhalis by broth microdilution method; summary of the method: as §3
[38] = tested on: Streptococcus pneumoniae; experiment: Antibacterial activity against Streptococcus pneumoniae isolate OC7348 by broth microdilution method; summary of the method: as §1
[39] = tested on: Staphylococcus aureus; experiment: Antibacterial activity against methicillin-resistant Staphylococcus aureus isolate OC2838 by broth microdilution method; summary of the method: as §1
[40] = tested on: Staphylococcus aureus; experiment: Antibacterial activity against methicillin-susceptible Staphylococcus aureus by broth microdilution method
[41] = tested on: Staphylococcus aureus; experiment: Antibacterial activity against methicillin-resistant Staphylococcus aureus isolate OC11223 by broth microdilution method; summary of the method: as §1
[42] = tested on: Proteus mirabilis; experiment: Antibacterial activity against Proteus mirabilis by broth microdilution method; summary of the method: as §3
[43] = tested on: Staphylococcus aureus; experiment: Antibacterial activity against methicillin-resistant Staphylococcus aureus isolate OC8530 harboring gyrA S84L and parC I143V mutant gene by broth microdilution method
Summary of the method: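 CLSI M07-A7 broth microdilution MIC in cation-adjusted Mueller-Hinton medium. For S. pneumoniae the medium was supplemented with 5% lysed horse blood. CLSI quality-control strains were included as appropriate.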

## COc1c(N2C[C@@H]3CCCN[C@@H]3C2)c(F)cc2c(=O)c(C(=O)O)cn(C3CC3)c12 [MOXIFLOXACIN]
[1]
  MIC: 8 µg/mL (≈ 19.9 µM)
[2]
  MIC: 0.5 µg/mL (≈ 1.25 µM)
[3]
  MIC: 2 µg/mL (≈ 4.98 µM)
[4]
  MIC: 1 µg/mL (≈ 2.49 µM)
[5]
  MIC50: 4 µg/mL (≈ 9.96 µM)
  MIC90: > 16 µg/mL
[6]
  MIC: 8 µg/mL (≈ 19.9 µM)
[7]
  MIC50: 0.12 µg/mL (≈ 0.299 µM)
  MIC90: 0.25 µg/mL (≈ 0.623 µM)
[8]
  MIC: 0.12 µg/mL (≈ 0.299 µM)
  MIC50: 0.12 µg/mL (≈ 0.299 µM)
  MIC90: 0.25 µg/mL (≈ 0.623 µM)
[9]
  MIC: 4 µg/mL (≈ 9.96 µM)
[10]
  MIC50: 0.12 µg/mL (≈ 0.299 µM)
  MIC90: 0.25 µg/mL (≈ 0.623 µM)
[11]
  MIC: 2 µg/mL (≈ 4.98 µM)
[12]
  MIC50: 2 µg/mL (≈ 4.98 µM)
  MIC90: > 8 µg/mL
[13]
  MIC50: 0.25 µg/mL (≈ 0.623 µM)
  MIC90: 4 µg/mL (≈ 9.96 µM)
[14]
  MIC50: 0.25 µg/mL (≈ 0.623 µM)
  MIC90: 0.25 µg/mL (≈ 0.623 µM)
[15]
  MIC50: 0.06 µg/mL (≈ 0.149 µM)
[16]
  MIC50: 2 µg/mL (≈ 4.98 µM)
  MIC90: 8 µg/mL (≈ 19.9 µM)
[17]
  MIC50: 32 µg/mL (≈ 79.7 µM)
  MIC90: 64 µg/mL (≈ 159 µM)
[18]
  MIC: 4 µg/mL (≈ 9.96 µM)
[19]
  MIC: 1 µg/mL (≈ 2.49 µM)
[20]
  MIC: 2 µg/mL (≈ 4.98 µM)
[21]
  MIC50: 32 µg/mL (≈ 79.7 µM)
  MIC90: 128 µg/mL (≈ 319 µM)
[22]
  MIC: 32 µg/mL (≈ 79.7 µM)
[23]
  MIC: 8 µg/mL (≈ 19.9 µM)
[24]
  MIC: 0.25 µg/mL (≈ 0.623 µM)
  MIC50: 0.25 µg/mL (≈ 0.623 µM)
  MIC90: 16 µg/mL (≈ 39.9 µM)
[25]
  MIC: 16 µg/mL (≈ 39.9 µM)
[26]
  MIC: 0.25 µg/mL (≈ 0.623 µM)
[27]
  MIC: 1 µg/mL (≈ 2.49 µM)
[28]
  MIC: 0.12 µg/mL (≈ 0.299 µM)
[29]
  MIC50: 0.015 µg/mL (≈ 0.0374 µM)
  MIC90: 0.03 µg/mL (≈ 0.0747 µM)
[30]
  MIC50: 4 µg/mL (≈ 9.96 µM)
  MIC90: 8 µg/mL (≈ 19.9 µM)
[31]
  MIC50: 2 µg/mL (≈ 4.98 µM)
  MIC90: 4 µg/mL (≈ 9.96 µM)
[32]
  MIC50: 2 µg/mL (≈ 4.98 µM)
  MIC90: 4 µg/mL (≈ 9.96 µM)
[33]
  MIC: 0.25 µg/mL (≈ 0.623 µM)
[34]
  MIC50: 2 µg/mL (≈ 4.98 µM)
  MIC90: 8 µg/mL (≈ 19.9 µM)
[35]
  MIC50: 0.5 µg/mL (≈ 1.25 µM)
  MIC90: 1 µg/mL (≈ 2.49 µM)
[36]
  MIC50: 2 µg/mL (≈ 4.98 µM)
  MIC90: 4 µg/mL (≈ 9.96 µM)
[37]
  MIC: 0.06 µg/mL (≈ 0.149 µM)
  MIC50: 0.06 µg/mL (≈ 0.149 µM)
  MIC90: 0.06 µg/mL (≈ 0.149 µM)
[38]
  MIC: 8 µg/mL (≈ 19.9 µM)
[39]
  MIC: 4 µg/mL (≈ 9.96 µM)
[40]
  MIC: 0.06 µg/mL (≈ 0.149 µM)
  MIC50: 0.06 µg/mL (≈ 0.149 µM)
[41]
  MIC: 0.06 µg/mL (≈ 0.149 µM)
[42]
  MIC50: 0.5 µg/mL (≈ 1.25 µM)
  MIC90: 0.5 µg/mL (≈ 1.25 µM)
[43]
  MIC: 2 µg/mL (≈ 4.98 µM)
